Activity calls are given as the source filed them.
What was measured:
[1] = system: Cortical neurone; experiment: Neuroprotective activity against kainate-induced cell damage in mouse primary cortical neurons assessed as reduction in kainate-induced neurofilament loss by measuring increase in MAPK level at 1 uM pretreated followed by kainate challenge measured after 18 hrs by fluorescence assay; format: functional, cell-based; details: in the assay text read “MAP2” for “MAPK”
Summary of the method: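 Mouse primary cortical neurons cultured as previously described; dendritic processes stained with anti-MAP2 antibody. Cell-profile perimeter measured by image analysis, each condition normalized to kainate-only.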

[2] = system: Cortical neurone; experiment: Neuroprotective activity against kainate-induced cell damage in mouse primary cortical neurons assessed as reversal of kainate-induced reduction in calcium flux by fura-2-AM dye based fluorescence assay; format: functional
Summary of the method: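 Mouse primary cortical neurons loaded with fura-2AM for 45 min, washed, then depolarized with 10 mM KCl to drive Ca2+ entry through voltage-gated calcium channels. Flux read on a plate-based system.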

[3] = system: Cortical neurone; experiment: Neuroprotective activity against kainate-induced cell death in mouse primary cortical neurons by MTT assay; format: functional, cell-based
[4] = system: Cortical neurone; experiment: Neuroprotective activity against kainate-induced cell death in mouse primary cortical neurons by cell counting method; format: functional, cell-based
[5] = system: Cortical neurone; experiment: Neuroprotective activity against kainate-induced cell death in mouse primary cortical neurons by caspase activation method; format: functional, cell-based
[6] = species on record: Mus musculus; experiment: Neuroprotective activity against kainate-induced cell death in mouse primary motor neurons by MTT assay; format: functional
[7] = species on record: Mus musculus; experiment: Neuroprotective activity against kainate-induced cell death in mouse primary motor neurons by cell counting method; format: functional
[8] = species on record: Mus musculus; experiment: Neuroprotective activity against kainate-induced cell death in mouse primary motor neurons by caspase activation method; format: functional
[9] = species on record: Mus musculus; experiment: Neuroprotective activity against kainate-induced cell damage in mouse primary motor neurons assessed as reversal of kainate-induced neuronal length preceding cell death by fluorescence assay; format: functional
Summary of the method: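 Mouse primary motor neurons, fixed after treatment and stained with SMI-32 for neurofilaments, then fluorescently imaged. Sholl analysis counted process intersections at each 100 μm radius from the cell centre. Ten cells per condition, three independent experiments, data pooled.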

In the case of `N=c1sc2cc(OC(F)(F)F)ccc2n1CCn1cc(-c2ccc(Br)cc2)nn1`, the Activity [1] is reported as “Active”, the Activity [2] is reported as “Active” and the Activity [3] is reported as “inactive”. For the same compound, the Activity [4] was “inactive”, the Activity [5] was “inactive” and the Activity [6] was “inactive”. For the same compound, the Activity [7] was “inactive”, the Activity [8] was “inactive” and the Activity [9] was “inactive”.
`N=c1sc2cc(OC(F)(F)F)ccc2n1CCn1cc(-c2cc(F)c(F)c(F)c2)nn1` was tested, and the Activity [1] was “inactive”, the Activity [2] was “Active” and the Activity [3] was “inactive”. For the same compound, the Activity [4] was “inactive”, the Activity [5] was “inactive” and the Activity [6] was “inactive”. For the same compound, the Activity [7] was “inactive” and the Activity [8] was “inactive”.
In the case of `CC(C)(C)c1ccc(-c2cn(CCn3c(=N)sc4cc(OC(F)(F)F)ccc43)nn2)cc1`, the Activity [1] is reported as “inactive”, the Activity [2] is reported as “Active” and the Activity [3] is reported as “inactive”. The Activity [4] was “inactive”, the Activity [5] was “inactive” and the Activity [6] was “inactive”. The Activity [7] was “inactive” and the Activity [8] was “inactive”.
For `N=c1sc2cc(OC(F)(F)F)ccc2n1CCn1cc(-c2ccc(Cl)cc2)nn1`, the Activity [1] was “inactive”, the Activity [2] was “Active” and the Activity [3] was “inactive”. The Activity [4] was “inactive”, the Activity [5] was “inactive” and the Activity [6] was “inactive”. For the same compound, the Activity [7] was “inactive” and the Activity [8] was “inactive”.
For `N=c1sc2cc(OC(F)(F)F)ccc2n1CCn1cc(-c2ccc(F)cc2F)nn1`, the Activity [1] was “inactive”, the Activity [2] was “Active” and the Activity [3] was “inactive”. For the same compound, the Activity [4] was “inactive”, the Activity [5] was “inactive” and the Activity [6] was “inactive”. For the same compound, the Activity [7] was “inactive” and the Activity [8] was “inactive”.
For `Cc1ccc(-c2cn(CCn3c(=N)sc4cc(OC(F)(F)F)ccc43)nn2)cc1`, the Activity [1] was “inactive”, the Activity [2] was “Active” and the Activity [3] was “inactive”. The Activity [4] was “inactive”, the Activity [5] was “inactive” and the Activity [6] was “inactive”. For the same compound, the Activity [7] was “inactive” and the Activity [8] was “inactive”.
`N=c1sc2cc(OC(F)(F)F)ccc2n1CCn1cc(-c2cc(C(F)(F)F)cc(C(F)(F)F)c2)nn1` was tested, and the Activity [1] was “inactive”, the Activity [2] was “Active” and the Activity [3] was “inactive”. For the same compound, the Activity [4] was “inactive”, the Activity [5] was “inactive” and the Activity [6] was “inactive”. For the same compound, the Activity [7] was “inactive” and the Activity [8] was “inactive”.
In the case of `N=c1sc2cc(OC(F)(F)F)ccc2n1CCn1cc(CCc2ccccc2)nn1`, the Activity [1] is reported as “inactive”, the Activity [2] is reported as “Active” and the Activity [3] is reported as “inactive”. For the same compound, the Activity [4] was “inactive”, the Activity [5] was “inactive” and the Activity [6] was “inactive”. For the same compound, the Activity [7] was “inactive” and the Activity [8] was “inactive”.
In the case of `N=c1sc2cc(OC(F)(F)F)ccc2n1CCn1cc(-c2ccccc2Cl)nn1`, the Activity [1] is reported as “inactive”, the Activity [2] is reported as “Active” and the Activity [3] is reported as “inactive”. The Activity [4] was “inactive”, the Activity [5] was “inactive” and the Activity [6] was “inactive”. The Activity [7] was “inactive” and the Activity [8] was “inactive”.
In the case of `N=c1sc2cc(OC(F)(F)F)ccc2n1CCn1cc(-c2ccccc2)nn1`, the Activity [1] is reported as “inactive”, the Activity [2] is reported as “Active” and the Activity [3] is reported as “inactive”. The Activity [4] was “inactive”, the Activity [5] was “inactive” and the Activity [6] was “inactive”. For the same compound, the Activity [7] was “inactive”, the Activity [8] was “inactive” and the Activity [9] was “inactive”.
In the case of `COc1cccc(-c2cn(CCn3c(=N)sc4cc(OC(F)(F)F)ccc43)nn2)c1`, the Activity [1] is reported as “inactive”, the Activity [2] is reported as “Active” and the Activity [3] is reported as “inactive”. For the same compound, the Activity [4] was “inactive”, the Activity [5] was “inactive” and the Activity [6] was “inactive”. The Activity [7] was “inactive” and the Activity [8] was “inactive”.
With `Cc1ccccc1-c1cn(CCn2c(=N)sc3cc(OC(F)(F)F)ccc32)nn1` the Activity [1] was “inactive”, the Activity [2] was “Active” and the Activity [3] was “inactive”. The Activity [4] was “inactive”, the Activity [5] was “inactive” and the Activity [6] was “inactive”. For the same compound, the Activity [7] was “inactive” and the Activity [8] was “inactive”.
In the case of `N=c1sc2cc(OC(F)(F)F)ccc2n1CCn1cc(-c2cc(F)cc(F)c2)nn1`, the Activity [1] is reported as “inactive”, the Activity [2] is reported as “Active” and the Activity [3] is reported as “inactive”. For the same compound, the Activity [4] was “inactive”, the Activity [5] was “inactive” and the Activity [6] was “inactive”. For the same compound, the Activity [7] was “inactive” and the Activity [8] was “inactive”.
With `CN(C)c1ccc(-c2cn(CCn3c(=N)sc4cc(OC(F)(F)F)ccc43)nn2)cc1` the Activity [1] was “inactive”, the Activity [2] was “Active” and the Activity [3] was “inactive”. For the same compound, the Activity [4] was “inactive”, the Activity [5] was “inactive” and the Activity [6] was “inactive”. For the same compound, the Activity [7] was “inactive” and the Activity [8] was “inactive”.
`N=c1sc2cc(OC(F)(F)F)ccc2n1CCn1cc(-c2ccc(C(=O)O)cc2)nn1` was tested, and the Activity [1] was “Active”, the Activity [2] was “Active” and the Activity [3] was “inactive”. For the same compound, the Activity [4] was “inactive”, the Activity [5] was “inactive” and the Activity [6] was “inactive”. For the same compound, the Activity [7] was “inactive” and the Activity [8] was “inactive”.
In the case of `CCCCCc1ccc(-c2cn(CCn3c(=N)sc4cc(OC(F)(F)F)ccc43)nn2)cc1`, the Activity [1] is reported as “inactive”, the Activity [2] is reported as “Active” and the Activity [3] is reported as “inactive”. The Activity [4] was “inactive”, the Activity [5] was “inactive” and the Activity [6] was “inactive”. For the same compound, the Activity [7] was “inactive” and the Activity [8] was “inactive”.
For `Cn1cncc1-c1cn(CCn2c(=N)sc3cc(OC(F)(F)F)ccc32)nn1`, the Activity [1] was “inactive”, the Activity [2] was “Active” and the Activity [3] was “inactive”. The Activity [4] was “inactive”, the Activity [5] was “inactive” and the Activity [6] was “inactive”. The Activity [7] was “inactive” and the Activity [8] was “inactive”.
In the case of `CCOC(=O)c1cn(CCn2c(=N)sc3cc(OC(F)(F)F)ccc32)nn1`, the Activity [1] is reported as “inactive”, the Activity [2] is reported as “Active” and the Activity [3] is reported as “inactive”. For the same compound, the Activity [4] was “inactive”, the Activity [5] was “inactive” and the Activity [6] was “inactive”. For the same compound, the Activity [7] was “inactive” and the Activity [8] was “inactive”.
`N=c1sc2cc(OC(F)(F)F)ccc2n1CCn1cc(-c2cccc3ccccc23)nn1` was tested, and the Activity [1] was “inactive”, the Activity [2] was “Active” and the Activity [3] was “inactive”. The Activity [4] was “inactive”, the Activity [5] was “inactive” and the Activity [6] was “inactive”. For the same compound, the Activity [7] was “inactive” and the Activity [8] was “inactive”.
`N#Cc1ccc(-c2cn(CCn3c(=N)sc4cc(OC(F)(F)F)ccc43)nn2)cc1` was tested, and the Activity [1] was “inactive”, the Activity [2] was “Active” and the Activity [3] was “inactive”. For the same compound, the Activity [4] was “inactive”, the Activity [5] was “inactive” and the Activity [6] was “inactive”. For the same compound, the Activity [7] was “inactive” and the Activity [8] was “inactive”.
For `CCCc1cn(CCn2c(=N)sc3cc(OC(F)(F)F)ccc32)nn1`, the Activity [1] was “inactive”, the Activity [2] was “Active” and the Activity [3] was “inactive”. For the same compound, the Activity [4] was “inactive”, the Activity [5] was “inactive” and the Activity [6] was “inactive”. The Activity [7] was “inactive” and the Activity [8] was “inactive”.
In the case of `COc1ccccc1-c1cn(CCn2c(=N)sc3cc(OC(F)(F)F)ccc32)nn1`, the Activity [1] is reported as “inactive”, the Activity [2] is reported as “Active” and the Activity [3] is reported as “inactive”. The Activity [4] was “inactive”, the Activity [5] was “inactive” and the Activity [6] was “inactive”. The Activity [7] was “inactive” and the Activity [8] was “inactive”.
With `N=c1sc2cc(OC(F)(F)F)ccc2n1CCn1cc(-c2ccccc2Br)nn1` the Activity [1] was “inactive”, the Activity [2] was “Active” and the Activity [3] was “inactive”. The Activity [4] was “inactive”, the Activity [5] was “inactive” and the Activity [6] was “inactive”. The Activity [7] was “inactive” and the Activity [8] was “inactive”.
With `CC(C)CCc1cn(CCn2c(=N)sc3cc(OC(F)(F)F)ccc32)nn1` the Activity [1] was “inactive”, the Activity [2] was “Active” and the Activity [3] was “inactive”. For the same compound, the Activity [4] was “inactive”, the Activity [5] was “inactive” and the Activity [6] was “inactive”. The Activity [7] was “inactive” and the Activity [8] was “inactive”.
In the case of `N=c1sc2cc(OC(F)(F)F)ccc2n1CCn1cc(-c2ccsc2)nn1`, the Activity [1] is reported as “inactive”, the Activity [2] is reported as “Active” and the Activity [3] is reported as “inactive”. The Activity [4] was “inactive”, the Activity [5] was “inactive” and the Activity [6] was “inactive”. The Activity [7] was “inactive” and the Activity [8] was “inactive”.
In the case of `N=c1sc2cc(OC(F)(F)F)ccc2n1CCn1cc(-c2ccc(F)cc2)nn1`, the Activity [1] is reported as “inactive”, the Activity [2] is reported as “Active” and the Activity [3] is reported as “inactive”. For the same compound, the Activity [4] was “inactive”, the Activity [5] was “inactive” and the Activity [6] was “inactive”. For the same compound, the Activity [7] was “inactive” and the Activity [8] was “inactive”.
With `N=c1sc2cc(OC(F)(F)F)ccc2n1CCn1cc(-c2ccc(F)c(F)c2)nn1` the Activity [1] was “inactive”, the Activity [2] was “Active” and the Activity [3] was “inactive”. For the same compound, the Activity [4] was “inactive”, the Activity [5] was “inactive” and the Activity [6] was “inactive”. For the same compound, the Activity [7] was “inactive” and the Activity [8] was “inactive”.
